Published values pooled from the literature.
Protocols differ between the studies behind these lines.
Target: Protein kinase C iota type (PRKCI, Homo sapiens, UniProt P41743)
Sequence (P41743 1-596, as in one of the studies): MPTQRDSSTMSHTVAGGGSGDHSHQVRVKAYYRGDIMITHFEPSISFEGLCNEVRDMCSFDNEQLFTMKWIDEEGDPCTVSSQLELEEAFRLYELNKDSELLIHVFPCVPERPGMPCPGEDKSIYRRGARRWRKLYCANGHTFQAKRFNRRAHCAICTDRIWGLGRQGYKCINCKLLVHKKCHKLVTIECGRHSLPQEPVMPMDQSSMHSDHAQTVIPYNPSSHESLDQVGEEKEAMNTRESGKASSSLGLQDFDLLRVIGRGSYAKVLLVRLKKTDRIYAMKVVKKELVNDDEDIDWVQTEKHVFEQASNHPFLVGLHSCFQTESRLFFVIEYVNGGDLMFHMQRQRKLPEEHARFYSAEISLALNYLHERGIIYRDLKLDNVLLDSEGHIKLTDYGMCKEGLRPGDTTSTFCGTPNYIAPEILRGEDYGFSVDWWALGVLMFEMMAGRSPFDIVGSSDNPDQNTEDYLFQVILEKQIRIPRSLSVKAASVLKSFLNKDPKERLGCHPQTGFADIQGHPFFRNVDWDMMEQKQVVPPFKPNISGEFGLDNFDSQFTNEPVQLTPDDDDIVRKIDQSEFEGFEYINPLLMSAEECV

CC(C)(C)c1nc(-c2cccc(NS(=O)(=O)c3c(F)cccc3F)c2F)c(-c2ccnc(N)n2)s1
remaining activity (enzyme activity, inhibitor, radiometric; 1 µM): 100%

CN(C)C1CCN(CC#Cc2nn(C3CCCC3)c3nc(NCc4ccccc4)ncc23)C1 (stereo not drawn)
inhibition (enzyme activity, inhibitor, FRET; 0.1 µM): 9%

CCN(CC)c1ccc(C2=NNC(=O)CC2C)cc1[N+](=O)[O-] (stereo not drawn)
remaining activity (enzyme activity, inhibitor; 10 µM): 108%

Cc1sc(C(=O)NC2COC2)cc1-n1cc(NC(=O)Nc2c(F)cccc2Cl)cn1
remaining activity (enzyme activity, inhibitor; 10 µM): 90.8%

CO[C@@H](C)c1c(Nc2ccc([C@H](N(C)C(=O)C3CCS(=O)(=O)CC3)C(F)(F)F)cc2)cnc2cc(Cl)nn12
remaining binding (cell-free assay, competition with immobilised ligand; 1 µM): 72%

CC/C(=N\NC(=O)NCc1cccc(O)c1)c1ccc(O)c(C)c1O
inhibition (enzyme activity, inhibitor; 0.1 µM): 15.8%

Cc1ccc(-n2nc(C(C)(C)C)cc2NC(=O)Nc2ccc(OCCN3CCOCC3)c3ccccc23)cc1
inhibition (enzyme activity, inhibitor; 10 µM): 3%

COc1ccc2cc(OCC3(C(=O)O)CN(C(=O)c4ccc(F)cc4)C3)ccc2c1
remaining binding (cell-free assay, competition with immobilised ligand; 1 µM): 100%

Nc1ncnc2occ(-c3ccc(NC(=O)Nc4cc(C(F)(F)F)ccc4F)cc3)c12
remaining signal (cell-free assay; 20 µM): 6.8%

CC(C)(O)c1cncc(-c2nc3ccc(F)cc3n2C2CC2)c1
remaining binding (cell-free assay, competition with immobilised ligand; 1 µM): 89%

Cc1ccc(Nc2nccc(N(C)c3ccc4c(C)n(C)nc4c3)n2)cc1S(N)(=O)=O
remaining activity (enzyme activity; 0.5 µM): 96.1%

CNCc1ccc(-c2cc(-c3nc(-c4ccc(S(=O)(=O)C(C)C)cc4)cnc3N)on2)cc1
inhibition (enzyme activity, inhibitor; 0.4 µM): 0%

COc1cccc2c(NCc3ccccc3)nc(-n3c(N)nc4ccccc43)nc12
inhibition (target engagement in cells, inhibitor, chemoproteomics; 20 mM): -13.3%

Cn1nc(C(=O)NCc2ccc(C(=O)O)cc2)cc1-c1ccc2[nH]ccc2c1
remaining binding (cell-free assay, competition with immobilised ligand; 0.1 µM): 80%

CCN(CC)CCNC(=O)c1c(C)[nH]c(/C=C2\C(=O)Nc3ccc(F)cc32)c1C
inhibition (enzyme activity, inhibitor; 0.3 µM): 3%

CC(C)c1ccc(NC(=O)c2cccs2)c(-c2nc3ccccc3[nH]c2=O)c1
activity vs control (enzyme activity, inhibitor; 1 µM): 94%

COc1cc(-c2cc(-c3ccc(N4CCNCC4)cc3)cnc2C)cc(OC)c1OC
inhibition (enzyme activity, inhibitor; 1 µM): 18%

Cc1ccc(NC(=O)c2ccc(C)c(C(F)(F)F)c2)cc1C#Cc1nn(C2CCC(O)CC2)c2ncnc(N)c12 (stereo not drawn)
remaining signal (cell-free assay; 10 µM): 91%

Cc1c[nH]c2nccc(Oc3c(F)cc(Nc4cc(Cl)nc(N)n4)cc3F)c12
remaining binding (cell-free assay, competition with immobilised ligand; 0.1 µM): 100%

CNC(=O)c1cc(Oc2ccc(NC(=O)Nc3ccc(Cl)c(C(F)(F)F)c3)cc2)ccn1
inhibition (enzyme activity, inhibitor; 10 µM): 9%

C[C@@H]1CN(c2cc(-c3nn(C)c4ccc(OC5(C)CC5)cc34)ncn2)C[C@H](C)O1
remaining binding (cell-free assay, competition with immobilised ligand; 1 µM): 100%

N[C@@H]1CCN(c2nccc(-c3cnn4ncccc34)n2)C1
remaining binding (binding; 1 µM): 33%

O=C(Nc1cnc(Oc2ccc(F)cc2)nc1)N1CCc2ncccc2[C@@H]1c1ccc(F)cc1
remaining binding (cell-free assay, competition with immobilised ligand; 1 µM): 98%

N#CCCc1ccc2c(c1)-c1[nH]c3ccc([N+](=O)[O-])cc3c1CC(=O)N2
remaining signal (cell-free assay; 0.5 µM): 65.3%

COc1cc2ncnc(Nc3ccc(Oc4ccccc4)cc3C)c2cc1OC
inhibition (enzyme activity, inhibitor; 1 µM): 3%

Nc1c(C(=O)NCc2ccc(C(=O)NCCCC3CCCCC3)cc2)cnn1-c1ccccc1
remaining binding (cell-free assay, competition with immobilised ligand; 0.1 µM): 97%

Cc1cc(NC(=O)c2cccc3cc(-c4cccc5[nH]nc(N)c45)ccc23)ccc1F
activity vs control (enzyme activity, inhibitor; 0.1 µM): 98%
